Measured values from different studies.
Each line is one published result; the experiments were not run side by side.
Target: Testis-specific serine/threonine-protein kinase 1 (TSSK1B, Homo sapiens, UniProt Q9BXA7)
Sequence (Q9BXA7 1-367, as in one of the studies): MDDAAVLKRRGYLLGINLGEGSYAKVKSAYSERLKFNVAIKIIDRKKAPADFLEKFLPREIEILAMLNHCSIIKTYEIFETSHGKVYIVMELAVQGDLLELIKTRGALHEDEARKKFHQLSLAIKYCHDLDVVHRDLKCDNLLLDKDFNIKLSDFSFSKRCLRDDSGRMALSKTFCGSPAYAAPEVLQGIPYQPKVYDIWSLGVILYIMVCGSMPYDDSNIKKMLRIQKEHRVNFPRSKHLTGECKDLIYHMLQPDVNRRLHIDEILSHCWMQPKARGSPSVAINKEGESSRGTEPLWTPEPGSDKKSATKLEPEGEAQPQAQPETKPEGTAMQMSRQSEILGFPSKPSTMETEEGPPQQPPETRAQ

Nc1ncnc2occ(-c3ccc(NC(=O)Nc4cc(C(F)(F)F)ccc4F)cc3)c12  remaining signal (cell-free assay; inhibitor; 20 µM): 52%
COc1ccc2c(O[C@@H]3C[C@H]4C(=O)N[C@]5(C(=O)O)CC5/C=C\CCCCC[C@H](NC(=O)OC5CCCC5)C(=O)N4C3)cc(-c3csc(NC(=O)C(C)C)n3)nc2c1C (some centres unmarked)  remaining binding (cell-free assay; competition with immobilised ligand; 1 µM): 70%
Cc1ccc(NC(=O)c2ccc(CN3CCN(C)CC3)cc2)cc1Nc1nc(-c2cccnc2)cs1  remaining signal (cell-free assay; 0.5 µM): 100%
CNc1cccc2cc(C(=O)Nc3ccc(C(=O)O)cc3)c(=O)[nH]c12  inhibition (enzyme activity; inhibitor; 10 µM): 2.1%
Cc1nc(N2CC[C@@H](O)C2)ncc1-c1cc(C(F)(F)F)cc2[nH]ncc12  remaining binding (binding; competition with immobilised ligand; 1 µM): 98%
CNC(=O)c1cc(Oc2ccc(NC(=O)Nc3ccc(Cl)c(C(F)(F)F)c3)cc2)ccn1  inhibition (enzyme activity; inhibitor; 10 µM): 2%
O=C(Nc1cccnn1)N1CC(C/C=C/c2cncc(Oc3ccc(C(F)(F)F)cn3)n2)C1  remaining binding (cell-free assay; competition with immobilised ligand; 1 µM): 100%
CC(C)(C)c1nc2c(s1)c1nc(N)ncc1c1ccc(NS(=O)(=O)c3c(F)cccc3F)c(F)c12  remaining activity (enzyme activity; inhibitor; radiometric; 1 µM): 88%
COc1cc(Cl)c(C(=O)N[C@@H](CN[C@H]2CC[C@@H](N)CC2)Cc2ccc(C#N)cc2)cc1-c1ccc(CN[C@H](C)c2ccc(C)cc2)o1  remaining activity (enzyme activity; inhibitor; 1 µM): 101%
Cc1ccc(Nc2nccc(N(C)c3ccc4c(C)n(C)nc4c3)n2)cc1S(N)(=O)=O  inhibition (enzyme activity; inhibitor; 0.3 µM): -1%
COc1cc(/C=C/C(=O)CC(=O)/C=C/c2ccc(O)c(OC)c2)ccc1O  activity vs control (enzyme activity; inhibitor; 1 µM): 106%
COc1cc2ncnc(Nc3ccc(Oc4ccccc4)c(C)c3C)c2cc1OC  inhibition (enzyme activity; inhibitor; 1 µM): 4%
CCCOc1ccc(OC)c(F)c1C(=O)c1ccc(C(=O)N[C@@H]2CNC[C@H]2NC(=O)c2ccc3[nH]ncc3c2)cc1  remaining activity (enzyme activity; inhibitor; 10 µM): 70%
Cc1ccc(C(=O)Nc2ccc(CN3CCN(C)CC3)c(C(F)(F)F)c2)cc1C#Cc1cnc2cccnn12  remaining activity (enzyme activity; inhibitor; 23.5 nM): 83%
CCN(CC)c1ccc(C2=NNC(=O)CC2C)cc1[N+](=O)[O-] (centres unmarked)  remaining activity (enzyme activity; inhibitor; 10 µM): 96%
CN(C)C(=O)Cn1cc(-c2nc(C3(c4ccc(-c5cnc(N)nc5)cc4)CC3)no2)cn1  remaining binding (cell-free assay; competition with immobilised ligand; 1 µM): 100%
CN(C)C1CCN(CC#Cc2nn(C3CCCC3)c3nc(NCc4ccccc4)ncc23)C1 (centres unmarked)  inhibition (enzyme activity; inhibitor; FRET; 0.1 µM): 4%
O=S(=O)(NC1CCC(c2cc(F)ccc2F)(S(=O)(=O)c2ccc(Cl)cc2)CC1)C(F)(F)F (centres unmarked)  remaining binding (cell-free assay; competition with immobilised ligand; 1 µM): 100%
O=C(Nc1cnn(-c2csc(C(=O)NC3COC3)c2)c1)Nc1ccccc1Cl  remaining activity (enzyme activity; inhibitor; 5 µM): 102%
CS(=O)(=O)N1CCCC(NC(=O)[C@H](CCC2CCCCC2)NC(=O)c2ccc(CNC(=O)c3cnc4ccccn34)cc2)C1 (some centres unmarked)  remaining binding (cell-free assay; competition with immobilised ligand; 0.1 µM): 94%
CCN(CC)CCNC(=O)c1c(C)[nH]c(/C=C2\C(=O)Nc3ccc(F)cc32)c1C  inhibition (enzyme activity; inhibitor; 0.3 µM): -1%
C[C@H](c1cccc(C#N)c1)n1cc(Cl)cc(C(N)=O)c1=N  remaining binding (cell-free assay; competition with immobilised ligand; 1 µM): 96%
O=C1NC(=O)c2cc(Nc3ccc(F)cc3)c(Nc3ccc(F)cc3)cc21  remaining signal (cell-free assay; 0.5 µM): 90.2%
